Measured values: ChEMBL document CHEMBL1255409, “In vitro activity of ceftaroline against 623 diverse strains of anaerobic bacteria” (2010)
≈ marks a conversion by molar mass, not a printed value.

Key:
[1] = system: Fusobacterium varium; assay: Antimicrobial activity against Fusobacterium varium under anaerobic conditions after 44 hrs by CLSI-M11-47 protocol based agar dilution method; assay type: functional
Outline: (§1)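 Clinical isolates were stored at −70°C in 20% skim milk and identified phenotypically or by partial 16S rRNA sequencing. Each strain was subcultured twice from frozen stock. Cell paste from 48-h cultures was suspended in brucella broth to a 0.5 McFarland standard. About 10^5 CFU per spot were applied by Steers replicator to agar dilution plates prepared on the day of testing. Plates were incubated 44 h at 37°C in an anaerobic chamber. MIC was taken as the lowest concentration giving complete inhibition or marked reduction of growth versus the drug-free control.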

[2] = system: Clostridium perfringens; assay: Antimicrobial activity against Clostridium perfringens under anaerobic conditions after 44 hrs by CLSI-M11-47 protocol based agar dilution method; assay type: functional
[3] = system: Clostridium bolteae; assay: Antimicrobial activity against Clostridium bolteae under anaerobic conditions after 44 hrs by CLSI-M11-47 protocol based agar dilution method; assay type: functional; details: Enterocloster bolteae
Outline: (§2)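 Reference agar dilution per CLSI M11-A7 with plates made on test day. Clinical isolates were stored at −70°C in 20% skim milk, subcultured twice, and 48-h cell paste was suspended in brucella broth to 0.5 McFarland. About 10^5 CFU/spot was applied with a Steers replicator. Plates were incubated 44 h at 37°C anaerobically. MIC was the lowest concentration giving complete inhibition or marked growth reduction versus the drug-free control.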

[4] = system: Lacrimispora sphenoides; assay: Antimicrobial activity against Clostridium sphenoides under anaerobic conditions after 44 hrs by CLSI-M11-47 protocol based agar dilution method; assay type: functional; outline: as §2
[5] = system: Prevotella denticola; assay: Antimicrobial activity against Prevotella denticola under anaerobic conditions after 44 hrs by CLSI-M11-47 protocol based agar dilution method; assay type: functional; outline: as §1
[6] = system: Clostridium glycolicum; assay: Antimicrobial activity against Clostridium glycolicum under anaerobic conditions after 44 hrs by CLSI-M11-47 protocol based agar dilution method; assay type: functional; details: Terrisporobacter glycolicus; outline: as §2
[7] = system: Atopobium parvulum; assay: Antimicrobial activity against Atopobium parvulum under anaerobic conditions after 44 hrs by CLSI-M11-47 protocol based agar dilution method; assay type: functional; details: Lancefieldella parvula; outline: as §2
[8] = system: Actinomyces neuii subsp. anitratus; assay: Antimicrobial activity against Actinomyces neuii subsp. anitratus under anaerobic conditions after 44 hrs by CLSI-M11-47 protocol based agar dilution method; assay type: functional, Winkia neuii subsp. anitrata; details: Winkia neuii; outline: as §2
[9] = system: Fusobacterium mortiferum; assay: Antimicrobial activity against Fusobacterium mortiferum under anaerobic conditions after 44 hrs by CLSI-M11-47 protocol based agar dilution method; assay type: functional; outline: as §2
[10] = system: Parvimonas micra; assay: Antimicrobial activity against Parvimonas micra under anaerobic conditions after 44 hrs by CLSI-M11-47 protocol based agar dilution method; assay type: functional; outline: as §1
[11] = system: Bacteroides fragilis; assay: Antimicrobial activity against Bacteroides fragilis spp. under anaerobic conditions after 44 hrs by CLSI-M11-47 protocol based agar dilution method; assay type: functional; outline: as §2
[12] = system: Clostridioides difficile; assay: Antimicrobial activity against Clostridium difficile under anaerobic conditions after 44 hrs by CLSI-M11-47 protocol based agar dilution method; assay type: functional; outline: as §2
[13] = system: Slackia exigua; assay: Antimicrobial activity against Slackia exigua under anaerobic conditions after 44 hrs by CLSI-M11-47 protocol based agar dilution method; assay type: functional; outline: as §1
[14] = system: Prevotella oris; assay: Antimicrobial activity against Prevotella oris under anaerobic conditions after 44 hrs by CLSI-M11-47 protocol based agar dilution method; assay type: functional; details: Segatella oris; outline: as §1
[15] = system: Propionibacterium avidum; assay: Antimicrobial activity against Propionibacterium avidum under anaerobic conditions after 44 hrs by CLSI-M11-47 protocol based agar dilution method; assay type: functional; details: Cutibacterium avidum; outline: as §1
[16] = system: Clostridium aldenense; assay: Antimicrobial activity against Clostridium aldenense under anaerobic conditions after 44 hrs by CLSI-M11-47 protocol based agar dilution method; assay type: functional; details: Enterocloster aldenensis; outline: as §2
[17] = system: Eubacterium saburreum; assay: Antimicrobial activity against Eubacterium saburreum under anaerobic conditions after 44 hrs by CLSI-M11-47 protocol based agar dilution method; assay type: functional; details: Lachnoanaerobaculum saburreum; outline: as §2
[18] = system: Anaerococcus tetradius; assay: Antimicrobial activity against Anaerococcus tetradius under anaerobic conditions after 44 hrs by CLSI-M11-47 protocol based agar dilution method; assay type: functional; outline: as §2
[19] = system: Clostridium hathewayi; assay: Antimicrobial activity against Clostridium hathewayi under anaerobic conditions after 44 hrs by CLSI-M11-47 protocol based agar dilution method; assay type: functional; details: Hungatella hathewayi; outline: as §2
[20] = system: Gemella sanguinis; assay: Antimicrobial activity against Gemella sanguinis under anaerobic conditions after 44 hrs by CLSI-M11-47 protocol based agar dilution method; assay type: functional; outline: as §1
[21] = system: Thomasclavelia ramosa; assay: Antimicrobial activity against Clostridium ramosum under anaerobic conditions after 44 hrs by CLSI-M11-47 protocol based agar dilution method; assay type: functional; outline: as §2

Structure (SMILES): CCC[C@@H]1C[C@@H](C(=O)N[C@@H]([C@H]2O[C@H](SC)[C@H](O)[C@@H](O)[C@H]2O)[C@H](C)Cl)N(C)C1 [CLINDAMYCIN]
- MIC50 [1]: 2 mg/L (≈ 4.71 µM)
- MIC90 [1]: 4 mg/L (≈ 9.41 µM)
- MIC50 [2]: 0.25 mg/L (≈ 0.588 µM)
- MIC90 [2]: 1 mg/L (≈ 2.35 µM)
- MIC50 [3]: 0.5 mg/L (≈ 1.18 µM)
- MIC90 [3]: 2 mg/L (≈ 4.71 µM)
- MIC50 [4]: 2 mg/L (≈ 4.71 µM)
- MIC90 [4]: 128 mg/L (≈ 301 µM)
- MIC50 [5]: ≤ 0.03 mg/L
- MIC90 [5]: 128 mg/L (≈ 301 µM)
- MIC50 [6]: 2 mg/L (≈ 4.71 µM)
- MIC90 [6]: 128 mg/L (≈ 301 µM)
- MIC50 [7]: 0.06 mg/L (≈ 0.141 µM)
- MIC90 [7]: 2 mg/L (≈ 4.71 µM)
- MIC50 [8]: 0.06 mg/L (≈ 0.141 µM)
- MIC90 [8]: 128 mg/L (≈ 301 µM)
- MIC50 [9]: 0.06 mg/L (≈ 0.141 µM)
- MIC90 [9]: 1 mg/L (≈ 2.35 µM)
- MIC50 [10]: 0.25 mg/L (≈ 0.588 µM)
- MIC90 [10]: 16 mg/L (≈ 37.6 µM)
- MIC50 [11]: 4 mg/L (≈ 9.41 µM)
- MIC90 [11]: > 128 mg/L
- MIC50 [12]: 2 mg/L (≈ 4.71 µM)
- MIC90 [12]: 128 mg/L (≈ 301 µM)
- MIC50 [13]: 0.06 mg/L (≈ 0.141 µM)
- MIC90 [13]: 2 mg/L (≈ 4.71 µM)
- MIC50 [14]: ≤ 0.03 mg/L
- MIC90 [14]: 128 mg/L (≈ 301 µM)
- MIC50 [15]: 0.25 mg/L (≈ 0.588 µM)
- MIC90 [15]: 0.25 mg/L (≈ 0.588 µM)
- MIC50 [16]: 0.5 mg/L (≈ 1.18 µM)
- MIC90 [16]: 2 mg/L (≈ 4.71 µM)
- MIC50 [17]: 0.06 mg/L (≈ 0.141 µM)
- MIC90 [17]: 2 mg/L (≈ 4.71 µM)
- MIC50 [18]: 0.5 mg/L (≈ 1.18 µM)
- MIC90 [18]: 128 mg/L (≈ 301 µM)
- MIC50 [19]: 0.5 mg/L (≈ 1.18 µM)
- MIC90 [19]: 2 mg/L (≈ 4.71 µM)
- MIC50 [20]: 0.125 mg/L (≈ 0.294 µM)
- MIC90 [20]: 64 mg/L (≈ 151 µM)
- MIC50 [21]: 4 mg/L (≈ 9.41 µM)
- MIC90 [21]: 8 mg/L (≈ 18.8 µM)

Structure (SMILES): Cc1ncc([N+](=O)[O-])n1CCO [METRONIDAZOLE]
- MIC50 [1]: 0.25 mg/L (≈ 1.46 µM)
- MIC90 [1]: 0.5 mg/L (≈ 2.92 µM)
- MIC50 [2]: 2 mg/L (≈ 11.7 µM)
- MIC90 [2]: 4 mg/L (≈ 23.4 µM)
- MIC50 [3]: 0.06 mg/L (≈ 0.351 µM)
- MIC90 [3]: 0.25 mg/L (≈ 1.46 µM)
- MIC50 [4]: 0.5 mg/L (≈ 2.92 µM)
- MIC90 [4]: 4 mg/L (≈ 23.4 µM)
- MIC50 [5]: 0.5 mg/L (≈ 2.92 µM)
- MIC90 [5]: 2 mg/L (≈ 11.7 µM)
- MIC50 [6]: 0.5 mg/L (≈ 2.92 µM)
- MIC90 [6]: 4 mg/L (≈ 23.4 µM)
- MIC50 [7]: 0.5 mg/L (≈ 2.92 µM)
- MIC90 [7]: 1 mg/L (≈ 5.84 µM)
- MIC50 [8]: > 32 mg/L
- MIC90 [8]: > 32 mg/L
- MIC50 [9]: 0.5 mg/L (≈ 2.92 µM)
- MIC90 [9]: 1 mg/L (≈ 5.84 µM)
- MIC50 [10]: 0.25 mg/L (≈ 1.46 µM)
- MIC90 [10]: 0.25 mg/L (≈ 1.46 µM)
- MIC50 [11]: 1 mg/L (≈ 5.84 µM)
- MIC90 [11]: 2 mg/L (≈ 11.7 µM)
- MIC50 [12]: 0.5 mg/L (≈ 2.92 µM)
- MIC90 [12]: 4 mg/L (≈ 23.4 µM)
- MIC50 [13]: 0.5 mg/L (≈ 2.92 µM)
- MIC90 [13]: 1 mg/L (≈ 5.84 µM)
- MIC50 [14]: 0.5 mg/L (≈ 2.92 µM)
- MIC90 [14]: 2 mg/L (≈ 11.7 µM)
- MIC50 [15]: > 32 mg/L
- MIC90 [15]: > 31 mg/L
- MIC50 [16]: 0.06 mg/L (≈ 0.351 µM)
- MIC90 [16]: 0.25 mg/L (≈ 1.46 µM)
- MIC50 [17]: 0.5 mg/L (≈ 2.92 µM)
- MIC90 [17]: 1 mg/L (≈ 5.84 µM)
- MIC50 [18]: 1 mg/L (≈ 5.84 µM)
- MIC90 [18]: 2 mg/L (≈ 11.7 µM)
- MIC50 [19]: 0.06 mg/L (≈ 0.351 µM)
- MIC90 [19]: 0.25 mg/L (≈ 1.46 µM)
- MIC50 [20]: 1 mg/L (≈ 5.84 µM)
- MIC90 [20]: 4 mg/L (≈ 23.4 µM)
- MIC50 [21]: 1 mg/L (≈ 5.84 µM)
- MIC90 [21]: 1 mg/L (≈ 5.84 µM)
